The values below come from ChEMBL document CHEMBL1275436, “Trypanocidal and leishmanicidal activities of sesquiterpene lactones from Ambrosia tenuifolia Sprengel (Asteraceae)” (Antimicrob Agents Chemother, 2008).

The test system of series [1] is Trypanosoma cruzi. Put plainly: Antitrypanosomal activity against Trypanosoma cruzi trypomastigotes after 24 hrs by counting remaining live parasites in a Neubauer chamber.
A short description of series [2]: Cytotoxicity against BALB/c mouse T cell after 24 hrs by trypan blue exclusion method. The following applies: T cells. Type of series: cell-based. In short, it runs like this: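 BALB/c mouse T lymphocytes at 2 x 10^6/ml were exposed to 0.1, 1, 10 and 50 µg/ml compound for 24 h. Viability was scored by trypan blue exclusion. Results are means ± SEM of three experiments done in duplicate.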

A further series deals with Leishmania mexicana. As to the kind of experiment: Antileishmanial activity against Leishmania mexicana MNYC/BZ/62/M promastigotes after 120 hrs by [3H]thymidine uptake assay. Type of series: functional, organism-based. In short, it runs like this:
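Promastigotes were seeded at 1.5 x 10^6/ml in triplicate and exposed to 0.01 to 100 µg/ml compound for 72 or 120 h. [3H]thymidine was added for the last 16 h. Percent inhibition = 100 − (cpm treated/cpm untreated × 100). Amphotericin B (0.27–1.6 µM) was the positive control.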

In series [3] the test system is Trypanosoma cruzi. Put plainly: Antitrypanosomal activity against Trypanosoma cruzi epimastigotes after 72 hrs by [3H]thymidine uptake assay. The series is classed as functional, organism-based. In a few lines:
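Epimastigotes were seeded at 1.5 x 10^6/ml in triplicate with compound up to 100 µg/ml for 72 or 120 h, with [3H]thymidine pulsed for the final 16 h. Inhibition % = 100 − (cpm treated/cpm untreated × 100). Benznidazole (5 to 20 µM) was the positive control. Results are means ± SEM.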

Series [4] is described as follows: Selectivity index, ratio of CC50 for mouse T cells to IC50 for Trypanosoma cruzi trypomastigotes. The series is classed as functional, T-cell. In a few lines: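 SI = 50% cytotoxic concentration on murine T lymphocytes (24 h, trypan blue exclusion) divided by IC50 against bloodstream trypomastigotes (24 h, Neubauer count of live parasites).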
The test system of series [5] is Trypanosoma cruzi. Put plainly: Antitrypanosomal activity against Trypanosoma cruzi trypomastigotes infected in C3H/HeN mouse assessed as decrease in parasitemia at 1 mg/kg/day, ip treated from day 5 to 10 postinfection measured on day 16. Type of series: functional, organism-based. In a few lines:
(§1)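 Male C3H/HeN mice (6–8 weeks, groups of five) were infected ip with 5 x 10^3 bloodstream trypomastigotes, with parasitemia confirmed on day 5 by microhematocrit. Dosing was 1 mg/kg/day ip in 0.1 M PBS pH 7.2 on days 5–10; vehicle served as negative control. Tail blood (5 µl, lysed 1:5 in NH4Cl/Tris) was counted by Neubauer chamber every 2 days. Deaths were recorded daily. Three independent experiments were run.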

For series [6], the system named is Trypanosoma cruzi. As to the kind of experiment: Antitrypanosomal activity against Trypanosoma cruzi trypomastigotes infected in C3H/HeN mouse assessed as reduction in parasitemia at 1 mg/kg/day, ip treated from day 5 to 10 postinfection measured during acute phase of infection relative to control. The series is classed as functional. As to conditions: route intraperitoneal. In short, it runs like this: as §1

Series [7] deals with Trypanosoma cruzi. As to the kind of experiment: Antitrypanosomal activity against Trypanosoma cruzi trypomastigotes infected in C3H/HeN mouse assessed survival rate at 1 mg/kg/day, ip treated from day 5 to 10 postinfection measured on 100th day postinfection. The series is classed as functional. The following applies: route intraperitoneal. In a few lines: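 Male inbred C3H/HeN mice, 6 to 8 weeks old, 27.2 ± 0.9 g, in groups of five, infected ip with 5 x 10^3 bloodstream trypomastigotes. Circulating parasites confirmed on day 5 by microhematocrit. Dosed ip daily, 1 mg/kg/day, on days 5 to 10 postinfection, in 0.1 M PBS pH 7.2; vehicle alone as negative control. Deaths recorded daily; three independent experiments.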

Converted amounts (≈) assume the structure as drawn. The source made the active and inactive calls. The calls are words filed in the database; no cut-off is given here.

`C=C1C(=O)O[C@@H]2C[C@H](C)[C@]3(O)CCC(=O)[C@@]3(C)C[C@H]12` [PERUVIN]: the IC50 in the series on Trypanosoma cruzi [1] turned out to be 52.8 µg/mL (≈ 200 µM); in the series on Leishmania mexicana, 0.39 µg/mL (≈ 1.48 µM); in the series on Trypanosoma cruzi [3], 1.65 µg/mL (≈ 6.24 µM). Besides, the cytotoxic concentration (CC50) at 24 h in series [2] is 35 µg/mL (≈ 132 µM). For the same molecule, the “Selectivity Index” value in series [4] came to 0.7.

Regarding `C=C1C(=O)O[C@@H]2[C@H]1CC[C@H](C)[C@]1(CCC(=O)O1)[C@@]2(C)O` [PSILOSTACHYIN A], in the series on Trypanosoma cruzi [5], the inhibition entry is “Active”. In addition, the IC50 in the series on Trypanosoma cruzi [1] was 0.76 µg/mL (≈ 2.71 µM); in the series with Leishmania mexicana it was 0.12 µg/mL (≈ 0.428 µM); in the series with Trypanosoma cruzi [3], 1.22 µg/mL (≈ 4.35 µM). Moreover, the “fold change (FC)” value with Trypanosoma cruzi [6] is given as 1.5. This molecule returned a CC50 at 24 h in series [2] of 25.7 µg/mL (≈ 91.7 µM). Besides, the Activity in the series on Trypanosoma cruzi [7] is on record as 100%. Also, in series [4], the “Selectivity Index” value was 33.8.
